Converted amounts (≈) assume the structure as drawn.
Key:
Type in all cases: functional
Staphylococcus aureus [1] = test: Antibacterial activity against methicillin-susceptible Staphylococcus aureus ATCC 29213 by microdilution method
How it was run: (§1)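 Tigecycline MIC measured in triplicate by broth microdilution following CLSI guidelines. Isolates were stored at −80°C in skim milk and subcultured twice on blood agar before testing.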

Staphylococcus aureus [2] = test: Antibacterial activity against community-acquired methicillin-resistant Staphylococcus aureus 144 by microdilution method; how it was run: as §1
Staphylococcus aureus [3] = test: Antibacterial activity against community-acquired methicillin-resistant Staphylococcus aureus 156 by microdilution method; how it was run: as §1
Staphylococcus aureus [4] = test: Antibacterial activity against community-acquired methicillin-resistant Staphylococcus aureus 147 by microdilution method; how it was run: as §1
Staphylococcus aureus [5] = test: Antibacterial activity against hospital-acquired methicillin-resistant Staphylococcus aureus 56 by microdilution method; how it was run: as §1
Staphylococcus aureus [6] = test: Antibacterial activity against hospital-acquired methicillin-resistant Staphylococcus aureus 152 by microdilution method; how it was run: as §1

Row | SMILES | MIC (Staphylococcus aureus [1]) [µg/mL] | MIC (Staphylococcus aureus [2]) [µg/mL] | MIC (Staphylococcus aureus [3]) [µg/mL] | MIC (Staphylococcus aureus [4]) [µg/mL] | MIC (Staphylococcus aureus [5]) [µg/mL] | MIC (Staphylococcus aureus [6]) [µg/mL]
1 | CCC[C@@H]1C[C@@H](C(=O)N[C@@H]([C@H]2O[C@H](SC)[C@H](O)[C@@H](O)[C@H]2O)[C@H](C)Cl)N(C)C1 [CLINDAMYCIN] | 0.125 (≈ 0.294 µM) | > 16 | ≤ 0.5 | 0.125 (≈ 0.294 µM) | 0.25 (≈ 0.588 µM) | 0.125 (≈ 0.294 µM)
2 | C[C@H]1c2cccc(O)c2C(=O)C2=C(O)[C@]3(O)C(=O)C(C(N)=O)=C(O)[C@@H](N(C)C)[C@@H]3[C@@H](O)[C@@H]21.O [DOXYCYCLINE] | 0.5 | 0.5 |  | 2 | 8 | 0.5
3 | CC[C@H]1OC(=O)[C@H](C)[C@@H](O[C@H]2C[C@@](C)(OC)[C@@H](O)[C@H](C)O2)[C@H](C)[C@@H](O[C@@H]2O[C@H](C)C[C@H](N(C)C)[C@H]2O)[C@](C)(O)C[C@@H](C)C(=O)[C@H](C)[C@@H](O)[C@]1(C)O [ERYTHROMYCIN] | 1 (≈ 1.36 µM) | > 32 | > 32 | > 32 | 32 (≈ 43.6 µM) | 1 (≈ 1.36 µM)

— ChEMBL document CHEMBL1649261, “Pharmacodynamic profile of tigecycline against methicillin-resistant Staphylococcus aureus in an experimental pneumonia model” (Antimicrob Agents Chemother, 2009)
